From ChEMBL document CHEMBL4699629, “N-Hydroxyformamide LpxC inhibitors, their in vivo efficacy in a mouse Escherichia coli infection model, and their safety in a rat hemodynamic assay” (Bioorg Med Chem, 2020)
Converted amounts (≈) assume the structure as drawn.

How the values were obtained:
[1] = Displacement of fluorescent ligand from Escherichia coli LpxC measured after 30 mins by fluorescence anisotrophy assay
Procedure, shortened: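 Well mixes of 2 nM ligand C ± 12.5 nM E. coli LpxC; inhibitor two-fold dilutions 10 µM to […]; 30 min ambient, anisotropy 540/590 nm; % inhibition vs no-enzyme min; Hill fit for IC50; artifact correction at high concentrations.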

Escherichia coli [2] = experiment: Antibacterial activity against Escherichia coli ATCC 25922 assessed as bacterial growth inhibition by CLSI based broth microdilution method; format: functional
Procedure, shortened: (§1)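 CLSI broth microdilution determination of MIC.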

[3] = target: T1, UDP-3-O-acyl-N-acetylglucosamine deacetylase (Pseudomonas aeruginosa (strain ATCC 15692 / PAO1 / 1C / PRS 101 / LMG12228), UniProt P47205); experiment: Displacement of fluorescent ligand from Pseudomonas aeruginosa LpxC measured after 30 mins by fluorescence anisotrophy assay
T1 sequence (P47205 whole entry): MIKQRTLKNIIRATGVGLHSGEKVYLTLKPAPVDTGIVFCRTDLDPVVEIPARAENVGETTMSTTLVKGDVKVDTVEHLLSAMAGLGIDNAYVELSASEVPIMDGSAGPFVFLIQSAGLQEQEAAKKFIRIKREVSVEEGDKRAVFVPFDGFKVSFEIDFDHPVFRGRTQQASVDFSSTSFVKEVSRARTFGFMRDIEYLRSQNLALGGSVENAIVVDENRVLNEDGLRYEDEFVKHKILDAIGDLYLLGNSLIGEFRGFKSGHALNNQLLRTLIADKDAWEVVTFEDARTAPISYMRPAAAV

[4] = Chemical stability of the compound; format: physicochemical
Klebsiella pneumoniae = experiment: Antibacterial activity against Klebsiella pneumoniae ATCC 700603 assessed as bacterial growth inhibition by CLSI based broth microdilution method; format: functional; procedure, shortened: as §1
Pseudomonas aeruginosa = experiment: Antibacterial activity against Pseudomonas aeruginosa PAO1 assessed as bacterial growth inhibition by CLSI based broth microdilution method; format: functional; procedure, shortened: as §1
[5] = Solubility of the compound in 2.5% dextrose in sodium acetate buffer at pH 5; format: physicochemical
[6] = Ratio of fAUC in mouse at 200 mg/kg, sc to MIC for antibacterial activity against Escherichia coli ARC6599 infected in cyclophosphamide-induced CD-1 mouse model of neutropenic thigh infection; format: ADME, organism-based; conditions: in vivo
[7] = Clearance in Sprague-Dawley rat at 90 mg/kg, iv administered as single bolus dose by HPLC analysis; format: ADME, organism-based; conditions: in vivo
Procedure, shortened: (§2)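 Fasted male Sprague-Dawley rats given one IV tail-vein slow-push bolus of compound formulated at 90 mg/mL in 2.5% dextrose/20 mM acetate pH 5, 1 mL/kg; saphenous blood at selected times into K2EDTA for plasma.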

Escherichia coli [8] = experiment: Antibacterial activity against Escherichia coli ARC6599 infected in cyclophosphamide-induced CD-1 mouse model of neutropenic thigh infection assessed as log10 reduction in CFU at 200 mg/kg, sc bid administered 2 hrs post-infection and measured after 24 hrs; format: functional
Procedure, shortened: (§3)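 Female CD-1 mice made neutropenic with cyclophosphamide IP, 150 mg/kg day -4 and 100 mg/kg day -1. Saline suspension from overnight plate, OD625 0.13, diluted; 100 µL i.m. into both rear thighs (actual 7.6×10^5 CFU/thigh). Dosing began 2 h post-infection, s.c. at 20 mL/kg in 5% DMSO plus 2.5% dextrose/20 mM acetate ([…]); 3 mice/group. Thighs harvested 26 h post-infection, homogenized in 2 mL saline, plated; mean and SD of log CFU.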

Escherichia coli [9] = experiment: Antibacterial activity against Escherichia coli ARC6599 infected in sc dosed cyclophosphamide-induced CD-1 mouse model of neutropenic thigh infection assessed as reduction in CFU administered 2 hrs post-infection and measured after 24 hrs; format: functional, organism-based; procedure, shortened: as §3
[10] = Volume of distribution in mouse at 200 mg/kg, sc; format: ADME, organism-based; conditions: in vivo
[11] = Protein binding in rat plasma assessed as unbound fraction after 7 hrs by LC-MS/MS-based rapid equilibrium dialysis method; format: ADME, cell-free
Procedure, shortened: (§4)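 Rapid equilibrium dialysis: plasma spiked to 5 µM final, dialysed against PBS at 37 °C for 7 h with 400 rpm shaking; both chambers protein-precipitated with acetonitrile/0.1% formic acid containing carbutamide internal standard, quantified by LC-MS/MS. fu = buffer/sample peak area ratio; recovery accepted between 70 and 130%.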

Escherichia coli [12] = experiment: Antibacterial activity against Escherichia coli ARC6599 infected in cyclophosphamide-induced CD-1 mouse model of neutropenic thigh infection assessed as log10 reduction in CFU at 200 mg/kg, sc qd administered 2 hrs post-infection and measured after 24 hrs; format: functional; procedure, shortened: as §3
Acetylcholinesterase = Acetylcholinesterase (Homo sapiens, UniProt P22303); experiment: Inhibition of human AchE expressed in HEK293 cells using acetylthiocholine as substrate by Ellman's method
Procedure, shortened: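 Purified recombinant enzyme in 0.1 M sodium phosphate pH 7.4 with 0.01% Triton X-100. Two-fold inhibitor dilutions from 300 µM to 0.29 µM plus zero, each held at 3% DMSO. Acetylthiocholine and Ellman's reagent added as a solution of 1.2 mM each; reaction started with 0.006 U/mL enzyme solution. A412 read every minute for 1 h, with a no-enzyme blank subtracted. Initial slopes give % inhibition; IC50 from a Hill-equation fit.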

[13] = Cmax in mouse at 200 mg/kg, sc; format: ADME, organism-based; parameters: route subcutaneous, dose 200 mg/kg; conditions: in vivo
[14] = AUC in mouse at 200 mg/kg, sc; format: ADME, organism-based; parameters: dose 200 mg/kg; conditions: in vivo
[15] = Observed clearance in mouse at 200 mg/kg, sc; format: ADME, organism-based; conditions: in vivo
[16] = Protein binding in mouse plasma assessed as unbound fraction after 7 hrs by LC-MS/MS-based rapid equilibrium dialysis method; format: ADME, cell-free; procedure, shortened: as §4
[17] = Volume of distribution at steady state in Sprague-Dawley rat at 90 mg/kg, iv administered as single bolus dose by HPLC analysis; format: ADME, organism-based; conditions: in vivo, read-out: Vdss; procedure, shortened: as §2

Chain of Acetylcholinesterase (P22303 whole entry): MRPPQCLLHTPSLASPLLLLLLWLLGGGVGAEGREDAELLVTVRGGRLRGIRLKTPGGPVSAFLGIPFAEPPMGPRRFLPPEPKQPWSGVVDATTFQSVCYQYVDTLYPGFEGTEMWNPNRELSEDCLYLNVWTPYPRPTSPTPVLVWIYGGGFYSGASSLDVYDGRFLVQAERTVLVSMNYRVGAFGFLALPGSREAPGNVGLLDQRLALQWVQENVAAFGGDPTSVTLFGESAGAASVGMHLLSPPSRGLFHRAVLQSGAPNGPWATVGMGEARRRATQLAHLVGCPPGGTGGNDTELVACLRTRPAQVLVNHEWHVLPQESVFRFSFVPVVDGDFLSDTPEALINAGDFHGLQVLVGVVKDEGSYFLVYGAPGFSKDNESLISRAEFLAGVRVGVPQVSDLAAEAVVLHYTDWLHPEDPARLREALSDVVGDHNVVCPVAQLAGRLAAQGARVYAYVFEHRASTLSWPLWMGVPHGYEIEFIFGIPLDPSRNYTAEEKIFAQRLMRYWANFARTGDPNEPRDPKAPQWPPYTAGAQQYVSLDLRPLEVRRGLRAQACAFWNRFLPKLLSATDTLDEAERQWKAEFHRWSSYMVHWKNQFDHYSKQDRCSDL

| SMILES | IC50 [1] [nM] | MIC (Escherichia coli [2]) [µg/mL] | IC50 [3] [nM] | other results |
| --- | --- | --- | --- | --- |
| O=CN(O)CCc1nnc2cc(C#Cc3ccc(CN4CCOCC4)cc3)ccn12 | 54 | 16 (≈ 39.5 µM) | 280 |  |
| CSC(Cn1nnc2cc(C#Cc3ccc(CN4CCOCC4)cc3)ccc21)N(O)C=O (stereo not drawn) | < 10 | 0.25 (≈ 0.554 µM) | 1.3 |  |
| CCOC(Cn1nnc2cc(C#Cc3ccc(CN4CCOCC4)cc3)ccc21)N(O)C=O (stereo not drawn) | 22 | 2 (≈ 4.45 µM) | 41 | Stabilty [4]: Unstable |
| O=CN(O)CCn1nnc2cc(C#Cc3ccc(CN4CCOCC4)cc3)ccc21 | 20 | 4 (≈ 9.87 µM) | 44 |  |
| CC[C@@H]([C@@H](CC(C)O)c1n[nH]c2cc(C#Cc3ccc(CN4CCOCC4)cc3)ccc12)N(O)C=O (mixture of isomers) | < 10 | 1 | 2.5 | MIC (Klebsiella pneumoniae): 32 µg/mL; MIC (Pseudomonas aeruginosa): 16 µg/mL |
| O=CN(O)CCCc1ccc(C#Cc2ccc(CN3CCOCC3)cc2)cc1 | 21 | 32 (≈ 84.6 µM) | 63 |  |
| O=CN(O)CCc1nnn2cc(C#Cc3ccc(CN4CCOCC4)cc3)ccc12 | 15 | 4 (≈ 9.87 µM) | 37 |  |
| CCC(Cn1nnc2cc(C#Cc3ccc(CN4CCOCC4)cc3)ccc21)N(O)C=O (stereo not drawn) | < 10 | 1 (≈ 2.31 µM) | 2.4 |  |
| O=CN(O)CCN1C(=O)Cc2cc(C#Cc3ccc(CN4CCOCC4)cc3)ccc21 | 25 | 4 (≈ 9.54 µM) | 170 |  |
| O=CN(O)C(CO)Cn1nnc2cc(C#Cc3ccc(CN4CCOCC4)cc3)ccc21 (stereo not drawn) | 42 | 2 (≈ 4.59 µM) | 61 |  |
| O=CN(O)CCn1ccc2cc(C#Cc3ccc(CN4CCOCC4)cc3)ncc21 | 740 | 64 (≈ 158 µM) | 1000 |  |
| CS[C@H](Cn1nnc2cc(C#Cc3ccc(CN4CCOCC4)cc3)ccc21)N(O)C=O | 41 | 4 (≈ 8.86 µM) | 21 |  |
| CS[C@@H](Cn1nnc2cc(C#Cc3ccc(CN4CC5(C4)C[S+]([O-])C5)cc3)ccc21)N(O)C=O.O=C(O)C(F)(F)F |  |  |  | solubility [5]: > 200 mg/mL |
| O=CN(O)CCn1ncc2cc(C#Cc3ccc(CN4CCOCC4)cc3)ccc21 | 28 | 4 (≈ 9.89 µM) | 64 |  |
| CC(Cn1nnc2cc(C#Cc3ccc(CN4CCOCC4)cc3)ccc21)N(O)C=O (stereo not drawn) |  | 2 (≈ 4.77 µM) | 14 |  |
| O=CN(O)CCn1cnc2cc(C#Cc3ccc(CN4CCOCC4)cc3)ccc21 | 82 | 16 (≈ 39.6 µM) | 1100 |  |
| O=CN(O)CCn1ccc2nc(C#Cc3ccc(CN4CCOCC4)cc3)ccc21 | 170 | 32 (≈ 79.1 µM) | 1000 |  |
| O=C(CNC(=O)c1ccc(C#Cc2ccc(CN3CCOCC3)cc2)cc1)NO | 21 | 16 (≈ 40.7 µM) | 63 | MIC (Klebsiella pneumoniae): > 64 µg/mL; MIC (Pseudomonas aeruginosa): 64 µg/mL (≈ 163 µM) |
| O=CN(O)CCn1ccc2cc(C#Cc3ccc(CN4CCOCC4)cc3)ccc21 | 10 | 2 (≈ 4.96 µM) | 45 |  |
| C[C@@H](O)[C@H](NC(=O)c1ccc(C#Cc2ccc(CN3CCOCC3)cc2)cc1)C(=O)NO | < 10 | 0.13 (≈ 0.297 µM) |  | MIC (Klebsiella pneumoniae): 2 µg/mL (≈ 4.57 µM); MIC (Pseudomonas aeruginosa): 1 µg/mL (≈ 2.29 µM) |
| CCC(Cc1n[nH]c2cc(C#Cc3ccc(CN4CCOCC4)cc3)ccc12)N(O)C=O (stereo not drawn) | 19 | 4 (≈ 9.25 µM) | 10 | MIC (Klebsiella pneumoniae): > 64 µg/mL; MIC (Pseudomonas aeruginosa): > 64 µg/mL |
| CCSC(Cn1nnc2cc(C#Cc3ccc(CN4CCOCC4)cc3)ccc21)N(O)C=O (stereo not drawn) | < 10 | 0.5 (≈ 1.07 µM) | 5.4 |  |
| COC(Cn1nnc2cc(C#Cc3ccc(CN4CCOCC4)cc3)ccc21)N(O)C=O (stereo not drawn) | < 10 | 0.25 (≈ 0.574 µM) | 7.3 | Stabilty [4]: Unstable |
| CS[C@@H](Cn1nnc2cc(C#Cc3ccc(CN4CCOCC4)cc3)ccc21)N(O)C=O | < 10 | 0.13 (≈ 0.288 µM) | < 1 | fAUC/MIC [6]: 104; clearance [7]: 33.3 mL/min/kg; MIC (Klebsiella pneumoniae): 4 µg/mL (≈ 8.86 µM); Activity (Escherichia coli [8]): >3.2 log10CFU; Activity (Escherichia coli [9]): Dose-dependent effect; Vd [10]: 10.1 L/kg; fraction unbound at 7 h [11]: 0.03; MIC (Pseudomonas aeruginosa): 4 µg/mL (≈ 8.86 µM); Activity (Escherichia coli [12]): 2 log10CFU; IC50 (Acetylcholinesterase): 3500 nM; Cmax [13]: 21500 ng/mL; AUC [14]: 34800 ng·h/mL; CL [15]: 80 mL/min/kg; fraction unbound at 7 h [16]: 0.09; Vd [17]: 0.58 L/kg |
